Experimental data: ChEMBL document CHEMBL1123049, “Functionalized congeners of adenosine: preparation of analogues with high affinity for A1-adenosine receptors” (J Med Chem, 1985)

Each molecule was assayed against T1, Adenosine receptor A1 (Rattus norvegicus, UniProt P25099) (assay: Inhibition of binding of 1 nM N6-[3H]cyclohexyladenosine to adenosine A1 receptor on rat cerebral cortical membranes.).
T1 sequence (P25099 whole entry): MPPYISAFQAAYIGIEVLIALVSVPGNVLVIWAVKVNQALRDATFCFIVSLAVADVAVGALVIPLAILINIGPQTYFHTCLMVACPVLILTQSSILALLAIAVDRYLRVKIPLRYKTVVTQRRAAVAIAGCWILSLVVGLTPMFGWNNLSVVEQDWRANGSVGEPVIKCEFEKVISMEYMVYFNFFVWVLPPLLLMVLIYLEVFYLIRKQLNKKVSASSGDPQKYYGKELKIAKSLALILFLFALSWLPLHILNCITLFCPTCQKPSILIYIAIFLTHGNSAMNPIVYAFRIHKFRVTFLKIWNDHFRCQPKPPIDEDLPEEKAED
Format: cell membranes, Membrane
Outline: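 Displacement of 1 nM N6-[3H]cyclohexyladenosine by a range of analogue concentrations, run in triplicate in at least two separate experiments. IC50 estimated graphically for each experiment. Values are mean ± SEM of two to four experiments.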

| SMILES | Ki |
| --- | --- |
| COc1ccc(Nc2ncnc3c2ncn3[C@@H]2O[C@H](CO)[C@@H](O)[C@H]2O)cc1 | 2.3 nM |
| Cc1ccc(NC(=O)Cc2ccc(Nc3ncnc4c3ncn4C3O[C@H](CO)[C@@H](O)[C@H]3O)cc2)cc1 (some centres not stated) | 1.7 nM |
| CCOC(=O)CNC(=O)Cc1ccc(Nc2ncnc3c2ncn3C2O[C@H](CO)[C@@H](O)[C@H]2O)cc1 (some centres not stated) | 15 nM |
| O=C(Cc1ccc(Nc2ncnc3c2ncn3C2O[C@H](CO)[C@@H](O)[C@H]2O)cc1)Nc1ccc(C(F)(F)F)cc1 (some centres not stated) | 3.3 nM |
| O=C(CCc1ccc(O)cc1)NCCNC(=O)Cc1ccc(NC(=O)Cc2ccc(Nc3ncnc4c3ncn4C3O[C@H](CO)[C@@H](O)[C@H]3O)cc2)cc1 (some centres not stated) | 4.5 nM |
| CNC(=O)Cc1ccc(NC(=O)Cc2ccc(Nc3ncnc4c3ncn4C3O[C@H](CO)[C@@H](O)[C@H]3O)cc2)cc1 (some centres not stated) | 6.7 nM |
| COC(=O)Cc1ccc(NC(=O)Cc2ccc(Nc3ncnc4c3ncn4C3O[C@H](CO)[C@@H](O)[C@H]3O)cc2)cc1 (some centres not stated) | 2.5 nM |
| Cc1ccc(Nc2ncnc3c2ncn3C2O[C@H](CO)[C@@H](O)[C@H]2O)cc1 (some centres not stated) | 2.5 nM |
| COC(=O)C(Cc1ccc(NC(=O)Cc2ccc(Nc3ncnc4c3ncn4C3O[C@H](CO)[C@@H](O)[C@H]3O)cc2)cc1)NC(=O)C(F)(F)F (some centres not stated) | 18 nM |
| NNC(=O)Cc1ccc(NC(=O)Cc2ccc(Nc3ncnc4c3ncn4C3O[C@H](CO)[C@@H](O)[C@H]3O)cc2)cc1 (some centres not stated) | 4.5 nM |
| O=C(O)Cc1ccc(Nc2ncnc3c2ncn3C2O[C@H](CO)[C@@H](O)[C@H]2O)cc1 (some centres not stated) | 210 nM |
| Cc1ccccc1NC(=O)Cc1ccc(Nc2ncnc3c2ncn3C2O[C@H](CO)[C@@H](O)[C@H]2O)cc1 (some centres not stated) | 6.8 nM |
| O=C(CCCCC1SCC2NC(=O)NC21)NCCNC(=O)Cc1ccc(NC(=O)Cc2ccc(Nc3ncnc4c3ncn4C3O[C@H](CO)[C@@H](O)[C@H]3O)cc2)cc1 (some centres not stated) | 11.4 nM |
| CC(=O)NCCNC(=O)Cc1ccc(NC(=O)Cc2ccc(Nc3ncnc4c3ncn4C3O[C@H](CO)[C@@H](O)[C@H]3O)cc2)cc1 (some centres not stated) | 9.3 nM |
| CNC(=O)CNC(=O)C(Cc1ccc(NC(=O)Cc2ccc(Nc3ncnc4c3ncn4C3O[C@H](CO)[C@@H](O)[C@H]3O)cc2)cc1)NC(=O)OC(C)(C)C (some centres not stated) | 13 nM |
| Cc1cccc(NC(=O)Cc2ccc(Nc3ncnc4c3ncn4C3O[C@H](CO)[C@@H](O)[C@H]3O)cc2)c1 (some centres not stated) | 2 nM |
| OC[C@H]1O[C@@H](n2cnc3c(Nc4ccccc4)ncnc32)[C@H](O)[C@@H]1O [N6-PHENYLADENOSINE] | 3.2 nM |
